Measured values: ChEMBL document CHEMBL1806370, “Development of novel naphthalimide derivatives and their evaluation as potential melanoma therapeutics” (Eur J Med Chem, 2011)
pIC50: −log10 of the molar value.

system: UACC-903; assay: Cytotoxicity against human UACC-903 cells assessed as decrease in cell viability after 24 hrs by MTS assay; type: functional, cell-based; conditions: not given
Procedure, shortened: (§1)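 Cells in DMEM with 10% FBS at 37 °C and 5% CO2 were plated at 5×10^3 per well and grown 24 h. They were then exposed 24 or 72 h to 0.5, 1, 5, 10, 25 and 50 µM, with final DMSO 0.5% and DMSO controls. MTS/PMS was added for 4 h at 37 °C. A492 was read with the medium blank subtracted and expressed as % of control. IC50 was taken from three independent experiments (mean ± S.E.).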

| Compound | Activity |
| --- | --- |
| N=C(N)SCCN1C(=O)c2cccc3cccc(c23)C1=O | Dose-dependent effect |

system: A375-S2; assay: Cytotoxicity against human A375-S2 cells assessed as decrease in cell viability after 24 hrs by MTS assay; type: functional, cell-based; conditions: not given; procedure, shortened: as §1

| Compound | Activity |
| --- | --- |
| N=C(N)SCCN1C(=O)c2cccc3cccc(c23)C1=O | Dose-dependent effect |

system: 1205Lu; assay: Cytotoxicity against human 1205 Lu cells assessed as decrease in cell viability after 24 hrs by MTS assay; type: functional, cell-based; conditions: not given; procedure, shortened: as §1

| Compound | Activity |
| --- | --- |
| N=C(N)SCCN1C(=O)c2cccc3cccc(c23)C1=O | Dose-dependent effect |

system: UACC-903; assay: Cytotoxicity against human UACC-903 cells assessed as decrease in cell viability after 72 hrs by MTS assay; type: functional, cell-based; conditions: not given; procedure, shortened: as §1

| Compound | Activity |
| --- | --- |
| N=C(N)SCCN1C(=O)c2cccc3cccc(c23)C1=O | Dose-dependent effect |

system: A375-S2; assay: Cytotoxicity against human A375-S2 cells assessed as decrease in cell viability after 72 hrs by MTS assay; type: functional, cell-based; conditions: not given; procedure, shortened: as §1

| Compound | Activity |
| --- | --- |
| N=C(N)SCCN1C(=O)c2cccc3cccc(c23)C1=O | Dose-dependent effect |

system: 1205Lu; assay: Cytotoxicity against human 1205 Lu cells assessed as decrease in cell viability after 72 hrs by MTS assay; type: functional, cell-based; conditions: not given; procedure, shortened: as §1

| Compound | Activity |
| --- | --- |
| N=C(N)SCCN1C(=O)c2cccc3cccc(c23)C1=O | Dose-dependent effect |

system: UACC-903; assay: Cytotoxicity against human UACC-903 cells after 24 hrs by MTS assay; type: functional, cell-based; conditions: UACC-903, 24 h; procedure, shortened: as §1

| Compound | pIC50 |
| --- | --- |
| N=C(N)SCCN1C(=O)c2cccc3cccc(c23)C1=O | 5.01 |

system: not listed separately; assay: Cytotoxicity against human A375-S2 cells after 24 hrs by MTS assay; type: functional, cell-based; conditions: A375-S2, 24 h; procedure, shortened: as §1

| Compound | pIC50 |
| --- | --- |
| N=C(N)SCCN1C(=O)c2cccc3cccc(c23)C1=O | 5.17 |

system: not listed separately; assay: Cytotoxicity against human SK-MEL-37 cells after 24 hrs by MTS assay; type: functional, cell-based; conditions: not given; procedure, shortened: as §1

| Compound | pIC50 |
| --- | --- |
| N=C(N)SCCN1C(=O)c2cccc3cccc(c23)C1=O | 5.43 |

system: not listed separately; assay: Cytotoxicity against human 1205 Lu cells after 24 hrs by MTS assay; type: functional, cell-based; conditions: not given; procedure, shortened: as §1

| Compound | pIC50 |
| --- | --- |
| N=C(N)SCCN1C(=O)c2cccc3cccc(c23)C1=O | 4.65 |

system: UACC-903; assay: Cytotoxicity against human UACC-903 cells after 72 hrs by MTS assay; type: functional, cell-based; conditions: UACC-903, 72 h; procedure, shortened: as §1

| Compound | pIC50 |
| --- | --- |
| N=C(N)SCCN1C(=O)c2cccc3cccc(c23)C1=O | 5.16 |

system: not listed separately; assay: Cytotoxicity against human A375-S2 cells after 72 hrs by MTS assay; type: functional, cell-based; conditions: A375-S2, 72 h; procedure, shortened: as §1

| Compound | pIC50 |
| --- | --- |
| N=C(N)SCCN1C(=O)c2cccc3cccc(c23)C1=O | 5.42 |

system: not listed separately; assay: Cytotoxicity against human SK-MEL-37 cells after 72 hrs by MTS assay; type: functional, cell-based; conditions: not given; procedure, shortened: as §1

| Compound | pIC50 |
| --- | --- |
| N=C(N)SCCN1C(=O)c2cccc3cccc(c23)C1=O | 5.67 |

system: not listed separately; assay: Cytotoxicity against human 1205 Lu cells after 72 hrs by MTS assay; type: functional, cell-based; conditions: not given; procedure, shortened: as §1

| Compound | pIC50 |
| --- | --- |
| N=C(N)SCCN1C(=O)c2cccc3cccc(c23)C1=O | 4.73 |

system: UACC-903; assay: Induction of apoptosis in human UACC-903 cells assessed as early apoptotic cells at 1 uM after 24 hrs using annexin-V-PE/7-AAD double staining by flow cytometry; type: functional; conditions: not given
Procedure, shortened: (§2)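 UACC 903 cells were exposed 24 h at 37 °C to 1, 5 or 25 µM, with DMSO as control. Cells were harvested, washed twice in cold PBS and resuspended at 1×10^6 cells/mL in binding buffer. They were stained with 7-AAD plus PE Annexin V for 20 min at room temperature in the dark and run by flow cytometry within 1 h. Gating: double-negative live, 7-AAD+ dead, Annexin V+/7-AAD− early apoptotic. Three separate experiments.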

| Compound | Activity [%] |
| --- | --- |
| N=C(N)SCCN1C(=O)c2cccc3cccc(c23)C1=O | 9.11 |

system: UACC-903; assay: Induction of apoptosis in human UACC-903 cells assessed as late apoptotic cells at 1 uM after 24 hrs using annexin-V-PE/7-AAD double staining by flow cytometry; type: functional; conditions: not given; procedure, shortened: as §2

| Compound | Activity [%] |
| --- | --- |
| N=C(N)SCCN1C(=O)c2cccc3cccc(c23)C1=O | 1.04 |

system: UACC-903; assay: Induction of apoptosis in human UACC-903 cells assessed as non-viable cells at 1 uM after 24 hrs using annexin-V-PE/7-AAD double staining by flow cytometry; type: functional; conditions: not given; procedure, shortened: as §2

| Compound | Activity [%] |
| --- | --- |
| N=C(N)SCCN1C(=O)c2cccc3cccc(c23)C1=O | 0.71 |

system: UACC-903; assay: Induction of apoptosis in human UACC-903 cells assessed as viable cells at 1 uM after 24 hrs using annexin-V-PE/7-AAD double staining by flow cytometry; type: functional; conditions: UACC-903, 24 h, read-out: Activity; procedure, shortened: as §2

| Compound | viability at 1 µM [%] |
| --- | --- |
| N=C(N)SCCN1C(=O)c2cccc3cccc(c23)C1=O | 89.1 |

system: UACC-903; assay: Induction of apoptosis in human UACC-903 cells assessed as early apoptotic cells at 5 uM after 24 hrs using annexin-V-PE/7-AAD double staining by flow cytometry; type: functional; conditions: not given; procedure, shortened: as §2

| Compound | Activity [%] |
| --- | --- |
| N=C(N)SCCN1C(=O)c2cccc3cccc(c23)C1=O | 17.5 |

system: UACC-903; assay: Induction of apoptosis in human UACC-903 cells assessed as late apoptotic cells at 5 uM after 24 hrs using annexin-V-PE/7-AAD double staining by flow cytometry; type: functional; conditions: not given; procedure, shortened: as §2

| Compound | Activity [%] |
| --- | --- |
| N=C(N)SCCN1C(=O)c2cccc3cccc(c23)C1=O | 2.41 |

system: UACC-903; assay: Induction of apoptosis in human UACC-903 cells assessed as non-viable cells at 5 uM after 24 hrs using annexin-V-PE/7-AAD double staining by flow cytometry; type: functional; conditions: not given; procedure, shortened: as §2

| Compound | Activity [%] |
| --- | --- |
| N=C(N)SCCN1C(=O)c2cccc3cccc(c23)C1=O | 0.42 |

system: UACC-903; assay: Induction of apoptosis in human UACC-903 cells assessed as viable cells at 5 uM after 24 hrs using annexin-V-PE/7-AAD double staining by flow cytometry; type: functional; conditions: UACC-903, 24 h, read-out: Activity; procedure, shortened: as §2

| Compound | viability at 5 µM [%] |
| --- | --- |
| N=C(N)SCCN1C(=O)c2cccc3cccc(c23)C1=O | 79.7 |

system: UACC-903; assay: Induction of apoptosis in human UACC-903 cells assessed as early apoptotic cells at 25 uM after 24 hrs using annexin-V-PE/7-AAD double staining by flow cytometry; type: functional; conditions: not given; procedure, shortened: as §2

| Compound | Activity [%] |
| --- | --- |
| N=C(N)SCCN1C(=O)c2cccc3cccc(c23)C1=O | 47.6 |

system: UACC-903; assay: Induction of apoptosis in human UACC-903 cells assessed as late apoptotic cells at 25 uM after 24 hrs using annexin-V-PE/7-AAD double staining by flow cytometry; type: functional; conditions: not given; procedure, shortened: as §2

| Compound | Activity [%] |
| --- | --- |
| N=C(N)SCCN1C(=O)c2cccc3cccc(c23)C1=O | 9.64 |

system: UACC-903; assay: Induction of apoptosis in human UACC-903 cells assessed as non-viable cells at 25 uM after 24 hrs using annexin-V-PE/7-AAD double staining by flow cytometry; type: functional; conditions: not given; procedure, shortened: as §2

| Compound | Activity [%] |
| --- | --- |
| N=C(N)SCCN1C(=O)c2cccc3cccc(c23)C1=O | 0.43 |

system: UACC-903; assay: Induction of apoptosis in human UACC-903 cells assessed as viable cells at 25 uM after 24 hrs using annexin-V-PE/7-AAD double staining by flow cytometry; type: functional; conditions: UACC-903, 24 h, read-out: Activity; procedure, shortened: as §2

| Compound | viability at 25 µM [%] |
| --- | --- |
| N=C(N)SCCN1C(=O)c2cccc3cccc(c23)C1=O | 42.4 |

system: UACC-903; assay: Induction of apoptosis in human UACC-903 cells assessed as increase in apoptotic cells after 24 hrs using annexin-V-PE/7-AAD double staining by flow cytometry; type: functional, cell-based; conditions: not given; procedure, shortened: as §2

| Compound | Activity |
| --- | --- |
| N=C(N)SCCN1C(=O)c2cccc3cccc(c23)C1=O | Dose-dependent effect |

system: Mus musculus; assay: Systemic toxicity in Swiss Webster mouse assessed as mortality at 15 mg/kg, ip administered every day for 28 days; type: organism-based; parameters: dose 15 mg/kg, route intraperitoneal; conditions: in vivo, 672 h
Procedure, shortened: (§3)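 Swiss Webster mice, n = 4 per group, dosed i.p. once daily for 28 days at 5, 7.5, 10 or 15 mg/kg body weight. Body weight recorded twice per week; deaths noted over the dosing period.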

| Compound | Activity |
| --- | --- |
| N=C(N)SCCN1C(=O)c2cccc3cccc(c23)C1=O | Toxic |

system: Mus musculus; assay: Systemic toxicity in Swiss Webster mouse assessed as weight loss at 10 mg/kg, ip administered every day for 28 days; type: organism-based; parameters: dose 10 mg/kg, route intraperitoneal; conditions: in vivo, 672 h; procedure, shortened: as §3

| Compound | Activity |
| --- | --- |
| N=C(N)SCCN1C(=O)c2cccc3cccc(c23)C1=O | Non-toxic |

system: Mus musculus; assay: Systemic toxicity in Swiss Webster mouse assessed as mortality at 10 mg/kg, ip administered every day for 28 days; type: organism-based; parameters: dose 10 mg/kg, route intraperitoneal; conditions: in vivo, 672 h; procedure, shortened: as §3

| Compound | Activity |
| --- | --- |
| N=C(N)SCCN1C(=O)c2cccc3cccc(c23)C1=O | Non-toxic |

system: UACC-903; assay: Antitumor activity against human UACC-903 cells xenografted in athymic Harlan Sprague-Dawley nude mouse assessed as reduction in tumor growth at 9.5 to 10.6 mg/kg, ip administered thrice per week for 24 days measured after 21 days; type: functional; conditions: dose mg/kg 9.5-10.6; route intraperitoneal
Procedure, shortened: (§4)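 Female athymic nude mice, 4–6 weeks old, received 5×10^6 UACC 903 cells s.c. in DMEM/10% FBS above both rib cages. After six days they were randomized at 5 mice/group, 2 tumors/mouse. Dosing was i.p. Mon/Wed/Fri, with one arm dosed daily; controls got DMSO vehicle. Tumor dimensions (calipers, mm³) and body weight were recorded three times weekly.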

| Compound | growth inhibition (GI) [%] |
| --- | --- |
| N=C(N)SCCN1C(=O)c2cccc3cccc(c23)C1=O | 20 |

system: Mus musculus; assay: Systemic toxicity in athymic Harlan Sprague-Dawley nude mouse xenografted with human UACC-903 cells assessed as reduction in body weight at 9.5 to 10.6 mg/kg, ip administered thrice a week for 24 days; type: organism-based; parameters: dose 9.5-10.6 mg/kg, route intraperitoneal; conditions: in vivo, 576 h; procedure, shortened: as §4

| Compound | Activity |
| --- | --- |
| N=C(N)SCCN1C(=O)c2cccc3cccc(c23)C1=O | Non-toxic |

system: SK-MEL-37 (Homo sapiens); assay: Cytotoxicity against human SK-MEL-37 cells assessed as decrease in cell viability after 24 hrs by MTS assay; conditions: not given

| Compound | Activity |
| --- | --- |
| N=C(N)SCCN1C(=O)c2cccc3cccc(c23)C1=O | Dose-dependent effect |

system: SK-MEL-37 (Homo sapiens); assay: Cytotoxicity against human SK-MEL-37 cells assessed as decrease in cell viability after 72 hrs by MTS assay; conditions: not given

| Compound | Activity |
| --- | --- |
| N=C(N)SCCN1C(=O)c2cccc3cccc(c23)C1=O | Dose-dependent effect |
